Results of several laboratories.
Compare with care: the assays were run in different laboratories.

COc1ccc2nccc(N3CCc4c(cc(Cn5ccnc5)cc4-c4cn(C)nc4C(F)(F)F)C3=O)c2c1  Tmax (male CD-1 mouse; plasma; oral; 50 mg/kg): 1.3 h
NC(=O)c1cc(Oc2ccc(NC(=O)Nc3ccc(Cl)c(C(F)(F)F)c3)c(F)c2)cc[n+]1[O-]  Tmax (mouse; plasma; oral; 10 mg/kg; single dose): 7.5 h
CCc1ccc(Cc2cc([C@@H]3O[C@H](CO)[C@@H](O)[C@H](O)[C@H]3O)cc3c2CCC3)cc1  Tmax (male C57BL/6 mouse; plasma; oral; 0.3 mg/kg): 0.5 h
COc1nc(-c2cc(C)c(N[C@@H](C)c3c(F)cc(F)cc3F)nn2)ccc1-n1cnc(C)c1  Tmax (male CD-1 mouse; plasma; oral; 5 mg/kg; single dose): 2 h
CC(C)c1cnn2c(NCc3ccccc3)cc(NC[C@H]3CCNC[C@@H]3O)nc12  Tmax (male CD-1 mouse; plasma; oral): 2 h
Cc1cc(NC(=O)c2cccc3cc(-c4cccc5[nH]nc(N)c45)ccc23)ccc1F  Tmax (male CD-1 mouse; brain; oral; 10 mg/kg): 2 h
O=S(=O)(c1ccc(-c2ccc3nccc(Nc4ccncn4)c3c2)cc1)N1CCOCC1  Tmax (female BALB/c mouse; brain; intraperitoneal; 10 mg/kg): 0.25 h
CNCCN(C)c1cc(C#N)cc(CCc2cc(C)cc(N)n2)c1  Tmax (male BALB/c mouse; brain; oral; 10 mg/kg): 4 h
CC(C)(Nc1nc(-c2ccccn2)nc2ccccc12)c1ccccn1  Tmax (female BALB/c mouse; plasma; oral; 50 mg/kg): 5.7 h
CSc1cc(Oc2ccnc3[nH]c(=O)cnc23)ccc1NC(=O)Nc1cc(C(C)(C)C)nn1-c1ccccc1  Tmax (BALB/c mouse; plasma; intravenous; 2 mg/kg): 1 h
CC(C)(C)c1ccc(O)c(CN(Cc2cc(C(C)(C)C)ccc2O)C2CCC(NC(N)=O)CC2)c1 (stereo not drawn)  Tmax (male C57BL/6 mouse; plasma; intraperitoneal; 10 mg/kg; single dose): 0.25 h
COC(=O)CN(CCCc1ccccc1)CC(=O)N[C@@H](Cc1c[nH]cn1)c1nc(C)no1  Tmax (male C57BL/6 mouse; plasma; intraperitoneal; 30 mg/kg): 0.167 h
COc1ccc2c3c1O[C@H]1C[C@@H](OC(=O)c4ccccc4)C=C[C@@]31CCN(C)C2  Tmax (mouse; brain; intravenous; 3 mg/kg): 0.05 h
CC1(C)CC[C@]2(C(=O)O)CC[C@]3(C)C(=CC[C@@H]4[C@@]5(C)C[C@@H](O)[C@H](OC(=O)/C=C/c6ccc(O)cc6)C(C)(C)[C@@H]5CC[C@]43C)[C@@H]2C1 (relative stereo)  Tmax (mouse; plasma; intraperitoneal; 85 µmol/kg; single dose): 0.5 h
Cc1ccc(NC(=O)c2ccc(CN3CCN(C)CC3)cc2)cc1Nc1nccc(-c2cncc(-c3oncc3C)c2)n1  Tmax (male C57BL/6 mouse; brain; oral; 100 mg/kg/day): 2 h
COc1ccc(C(O)COc2ccc(-c3csc(-c4ccc(OCC(O)c5ccc(OC)c(OC)c5)cc4)n3)cc2)cc1OC (stereo not drawn)  Tmax (C57BL/6 mouse; plasma; oral; 75 mg/kg): 1 h
CCc1cc(OC)c2nccc(N3CCc4c(cc(Cn5ccnc5)cc4-c4cn(C)nc4C(F)(F)F)C3=O)c2c1  Tmax (male CD-1 mouse; plasma; oral; 150 mg/kg): 0.5 h
Cc1cc(Nc2ccc3ccccc3c2)n2ncnc2n1  Tmax (male Swiss mouse; plasma; oral; 50 mg/kg; single dose): 0.5 h
